This is an account of results in ChEMBL document CHEMBL1149394, “Guiding farnesyltransferase inhibitors from an ECLiPS library to the catalytic zinc” (Bioorg Med Chem Lett, 2006).

Data set [1] addresses T1, Protein farnesyltransferase (Homo sapiens, UniProt P49354+P49356). As to the kind of experiment: Inhibitory activity against farnesyltransferase quantified by SPA assay. Type of data set: protein-complex assay.
Data set [2] concerns the target T1, Protein farnesyltransferase. As to the kind of experiment: Inhibitory activity against Ha-Ras processing in COS7 cells. Type of data set: functional, cell-based, COS-7.
The subject of a further data set is Liver microsomes. As to the kind of experiment: Metabolic stability in rat liver microsome. The data set is classed as ADME. Put shortly: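 Rat liver microsomes (cytochrome P450 content 6.7 µM) incubated 60 min at 37 °C with compound at 10 µM, KPi pH 7.4 and freshly prepared NADPH, in 1.0 ml final. Read-out is percent of compound remaining.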
Background: Liver microsomes are vesicles of endoplasmic reticulum, rich in cytochrome P450 enzymes.

Data set [3] has as its target Geranylgeranyl transferase type I (Homo sapiens, UniProt P49354+P53609). As to the kind of experiment: Inhibitory activity against Geranylgeranyltransferase 1. Type of data set: protein-complex assay.
For data set [4], the target named is T1, Protein farnesyltransferase. As to the kind of experiment: Inhibitory activity against Farnesyltransferase quantified by modified SPA assay with improved sensitivity. The data set is classed as protein-complex assay. Put shortly:
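Scintillation proximity assay, high-sensitivity version. Purified FTase (30 pM final) was pre-incubated with inhibitor or DMSO control (5% v/v final) for 15 min at room temperature. The reaction was started with biotin-CVLS (100 nM final) and run for 60 min at 37 °C. It was quenched with a cold suspension of 250 mM EDTA pH 8.0, 0.5% BSA and SPA beads, then the IC50 was determined.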

The next data set deals with Mus musculus. As to the kind of experiment: AUC in mice at 10 mg/kg, po. Type of data set: ADME, organism-based, Plasma. Also noted: dose 10 mg/kg, route oral. The conditions noted are these: in vivo.
Data set [5] can be described thus: Bioavailability in mice. Particulars: mouse, in vivo. Type of data set: ADME, organism-based.
A short description of data set [6]: Cmax in mice at 10 mg/kg, po. Type of data set: ADME, organism-based. Also noted: dose 10 mg/kg, route oral. Particulars: mouse, in vivo.

SMILES strings stand for the structures. Some results are limits rather than exact numbers.

For orientation: IC50 means the concentration needed to halve the response being measured. Low values mean higher potency, high ones lower potency. Regarding `CCCCNC(=O)N1CCN(C2c3ccc(Cl)cc3CCc3cc(Br)cnc32)CC1C(=O)NCc1cccnc1` (configuration not stated), the IC50 in data set [1] stood at 9.1 nM; in data set [2], 45 nM.
For `CCCCCC(=O)N1CCN(C2c3ccc(Cl)cc3CCc3cc(Br)cnc32)CC1C(=O)NCc1cccnc1` (configuration not stated), the IC50 in data set [1] came to 8 nM; in data set [2], 75 nM.
For `CCCCC(=O)N1CCN(C2c3ccc(Cl)cc3CCc3cc(Br)cnc32)CC1C(=O)Nc1cccnc1` (configuration not stated) the same measures were 18 nM and 100 nM.
For `CC(C)(C)OC(=O)N1CCN(C2c3ccc(Cl)cc3CCc3cc(Br)cnc32)CC1C(=O)NCc1cccnc1` (configuration not stated) the same measures were 22 nM and over 200 nM.
For the molecule `O=C(NCc1cccnc1)C1CN(C2c3ccc(Cl)cc3CCc3cc(Br)cnc32)CCN1C(=O)CCC1CCCCC1` (configuration not stated), the IC50 in data set [1] amounted to 20 nM; in data set [2] it was 38 nM.
`CC(C)NC(=O)N1CCN(C2c3ccc(Cl)cc3CCc3cc(Br)cnc32)CC1C(=O)NCc1cccnc1` (configuration not stated): the IC50 in data set [1] was 47 nM; in data set [2] it was 140 nM.
The like results for `COC(=O)CCCCC(=O)N1CCN(C2c3ccc(Cl)cc3CCc3cc(Br)cnc32)CC1C(=O)NCc1cccnc1` (configuration not stated) were, in that order, 7.9 nM and 62 nM.
For `O=C(NCCc1c[nH]cn1)C1CN(C2c3ccc(Cl)cc3CCc3cc(Br)cnc32)CCN1C(=O)NC1CCCCC1` (configuration not stated), the IC50 in data set [1] was 7 nM; in data set [2], 18 nM.
As to `O=C(NCc1cccnc1)C1CN(C2c3ccc(Cl)cc3CCc3cc(Br)cnc32)CCN1C(=O)C1CCCCCC1` (configuration not stated), the IC50 stood at 12 nM in data set [1] and 85 nM in data set [2].
The molecule `CCCCC(=O)N1CCN(C2c3ccc(Cl)cc3CCc3cc(Br)cnc32)CC1C(=O)NCc1ccc[n+]([O-])c1` (configuration not stated) returned an IC50 in data set [2] of over 200 nM.
Consider `O=C(NCCCc1c[nH]cn1)C1CN(C2c3ccc(Cl)cc3CCc3cc(Br)cnc32)CCN1C(=O)NC1CCCCC1` (configuration not stated), for which the IC50 in data set [1] came out at 13 nM; in data set [2], 9.7 nM.
For `CCCCC(=O)N1CCN(C2c3ccc(Cl)cc3CCc3cc(Br)cnc32)CC1C(=O)Nc1cnccn1` (configuration not stated) the same measures were 190 nM and 570 nM.
In turn, `CCCCC(=O)N1CCN(C2c3ccc(Cl)cc3CCc3cc(Br)cnc32)CC1C(=O)NCCc1c[nH]cn1` (configuration not stated) yielded an IC50 in data set [2] of 60 nM.
For `CCCCC(=O)N1CCN(C2c3ccc(Cl)cc3CCc3cc(Br)cnc32)CC1C(=O)NCc1c[nH]cn1` (configuration not stated), the 50% inhibitory concentration (IC50) in data set [1] came to 45 nM; in data set [2], 210 nM.
Regarding `CCCCC(=O)N1CCN(C2c3ccc(Cl)cc3CCc3cc(Br)cnc32)CC1C(=O)NCc1cccnc1` (configuration not stated), the IC50 in data set [1] is 5.7 nM; in data set [2], 64 nM.
For `CCCCC(=O)N1CCN(C2c3ccc(Cl)cc3CCc3cc(Br)cnc32)CC1C(=O)Nc1cc(C)no1` (configuration not stated) the same measures were 560 nM and over 4500 nM.
For `O=C(NCc1cccnc1)C1CN(C2c3ccc(Cl)cc3CCc3cc(Br)cnc32)CCN1C(=O)NC1CC1` (configuration not stated) the same measures were 51 nM and 260 nM.
For `COCCC(=O)N1CCN(C2c3ccc(Cl)cc3CCc3cc(Br)cnc32)CC1C(=O)NCc1cccnc1` (configuration not stated), the IC50 came out at 20 nM in data set [1] and 100 nM in data set [2].
For the molecule `CC(C)(C)NC(=O)N1CCN(C2c3ccc(Cl)cc3CCc3cc(Br)cnc32)CC1C(=O)NCc1cccnc1` (configuration not stated), the IC50 was 15 nM in data set [1] and 54 nM in data set [2].
For `O=C(NCc1cccnc1)C1CN(C2c3ccc(Cl)cc3CCc3cc(Br)cnc32)CCN1C(=O)C1CCCC1` (configuration not stated) the same measures were 17 nM and 65 nM.
For `Cc1ccc(CNC(=O)C2CN(C3c4ccc(Cl)cc4CCc4cc(Br)cnc43)CCN2C(=O)NC2CCCCC2)cn1` (configuration not stated) the same measures were 61 nM and 550 nM.
As to `CC(C)CC(=O)N1CCN(C2c3ccc(Cl)cc3CCc3cc(Br)cnc32)CC1C(=O)NCc1cccnc1` (configuration not stated), the IC50 amounted to 7.3 nM in data set [1] and 50 nM in data set [2].
With `CCCNC(=O)N1CCN(C2c3ccc(Cl)cc3CCc3cc(Br)cnc32)CC1C(=O)NCc1cccnc1` (configuration not stated), the IC50 in data set [1] is 19 nM; in data set [2], 59 nM.
For `CC(C)CNC(=O)N1CCN(C2c3ccc(Cl)cc3CCc3cc(Br)cnc32)CC1C(=O)NCc1cccnc1` (configuration not stated) the same measures were 8 nM and 52 nM.
Turning to `O=C(Nc1nncs1)C1CN(C2c3ccc(Cl)cc3CCc3cc(Br)cnc32)CCN1C(=O)NC1CCCCC1` (configuration not stated), the IC50 in data set [1] was 490 nM; in data set [2], over 10000 nM.
For the molecule `Cn1cncc1CCNC(=O)C1CN(C2c3ccc(Cl)cc3CCc3cc(Br)cnc32)CCN1C(=O)NC1CCCCC1` (configuration not stated), the IC50 in data set [1] is 7.3 nM; in data set [2] it was 13 nM.
Consider `Cn1cnc(CCNC(=O)C2CN(C3c4ccc(Cl)cc4CCc4cc(Br)cnc43)CCN2C(=O)NC2CCCCC2)c1` (configuration not stated), for which the results for the 50% inhibitory concentration (IC50) in data set [1] and in data set [2] were 26 nM and 91 nM, respectively.
The like results for `O=C(NCCCN1CCCC1=O)C1CN(C2c3ccc(Cl)cc3CCc3cc(Br)cnc32)CCN1C(=O)NC1CCCCC1` (configuration not stated) were, in that order, 14 nM and 20 nM.
Turning to `O=C(NCc1cccnc1)C1CN(C2c3ccc(Cl)cc3CCc3cc(Br)cnc32)CCN1C(=O)NC1CCCCC1` (configuration not stated), the IC50 in data set [1] amounted to 5.5 nM; in data set [2], 8.6 nM.
The like results for `O=C(NCc1cccnc1)C1CN(C2c3ccc(Cl)cc3CCc3cc(Br)cnc32)CCN1C(=O)NC1CCCCCC1` (configuration not stated) were, in that order, 9.1 nM and 52 nM.
Take `O=C(NCc1cccnc1)C1CN(C2c3ccc(Cl)cc3CCc3cc(Br)cnc32)CCN1C(=O)NCC1CCCCC1` (configuration not stated): the IC50 in data set [1] came to 10 nM; in data set [2], 53 nM.
The like results for `O=C(O)CCCC(=O)N1CCN(C2c3ccc(Cl)cc3CCc3cc(Br)cnc32)CC1C(=O)NCc1cccnc1` (configuration not stated) were, in that order, 7 nM and over 200 nM.
Regarding `CC(=O)CCCC(=O)N1CCN(C2c3ccc(Cl)cc3CCc3cc(Br)cnc32)CC1C(=O)NCc1cccnc1` (configuration not stated), the results for the IC50 in data set [1] and in data set [2] were 8.4 nM and 54 nM, respectively.
For `CN(C)C(=O)CCC(=O)N1CCN(C2c3ccc(Cl)cc3CCc3cc(Br)cnc32)CC1C(=O)NCc1cccnc1` (configuration not stated) the same measures were 13 nM and 11 nM.
The like results for `CCOCC(=O)N1CCN(C2c3ccc(Cl)cc3CCc3cc(Br)cnc32)CC1C(=O)NCc1cccnc1` (configuration not stated) were, in that order, 21 nM and 160 nM.
Consider `Cc1noc(C)c1CNC(=O)C1CN(C2c3ccc(Cl)cc3CCc3cc(Br)cnc32)CCN1C(=O)NC1CCCCC1` (configuration not stated), for which the IC50 in data set [1] worked out at 760 nM.
For `CCCCC(=O)N1CCN(C2c3ccc(Cl)cc3CCc3cc(Br)cnc32)CC1C(=O)NCc1ncc[nH]1` (configuration not stated), the figures for the IC50 in data set [1] and in data set [2] were 80 nM and over 200 nM, respectively.
The like results for `O=C(NCc1cccnc1)C1CN(C2c3ccc(Cl)cc3CCc3cc(Br)cnc32)CCN1C(=O)NC1CCCC1` (configuration not stated) were, in that order, 14 nM and 28 nM.
Turning to `CC(=O)CCCCC(=O)N1CCN(C2c3ccc(Cl)cc3CCc3cc(Br)cnc32)CC1C(=O)NCc1cccnc1` (configuration not stated), the IC50 in data set [1] was 8 nM; in data set [2], 49 nM.
For `CC(C)(C)CC(=O)N1CCN(C2c3ccc(Cl)cc3CCc3cc(Br)cnc32)CC1C(=O)NCc1cccnc1` (configuration not stated) the same measures were 12 nM and 120 nM.
The like results for `CC(=O)CCC(=O)N1CCN(C2c3ccc(Cl)cc3CCc3cc(Br)cnc32)CC1C(=O)NCc1cccnc1` (configuration not stated) were, in that order, 11 nM and 47 nM.
The like results for `O=C(NCCCn1ccnc1)C1CN(C2c3ccc(Cl)cc3CCc3cc(Br)cnc32)CCN1C(=O)NC1CCCCC1` (stereo in doubt; 41) were, in that order, 4.5 nM and 4.2 nM.
Regarding `O=C(NCCCn1ccnc1)C1CN(C2c3ccc(Cl)cc3CCc3cc(Br)cnc32)CCN1C(=O)NC1CCCCC1` (stereo in doubt; 41a), in the data set on Liver microsomes, the Stability is on record as over 95%. Besides, the IC50 was 22000 nM in data set [3], 2 nM in data set [1], 0.1 nM in data set [4] and 1.2 nM in data set [2].
Broadly, the AUC is the area under the concentration-time curve, a measure of exposure. A lower AUC goes with low exposure. For orientation: bioavailability means dose-corrected exposure relative to a reference, in per cent. A low value points to little systemic uptake. The term Cmax denotes the highest concentration seen after dosing. As for `O=C(NCCCn1ccnc1)C1CN(C2c3ccc(Cl)cc3CCc3cc(Br)cnc32)CCN1C(=O)NC1CCCCC1` (stereo in doubt; 41b), the AUC with Mus musculus turned out to be 1660 ng·h/mL. In addition, the bioavailability in data set [5] was 10.6%. Moreover, the IC50 in data set [3] is over 10000 nM; in data set [1], 1.5 nM; in data set [2], 0.56 nM. For the same molecule, the Cmax in data set [6] amounted to 2550 nM.
